From ChEMBL document CHEMBL1149263, “Structure-activity relationships in platelet-activating factor. 12. Synthesis and biological evaluation of platelet-activating factor antagonists with anti-HIV-1 activity” (J Med Chem, 2004)

Key:
Mus musculus = species: Mus musculus; experiment: Blood-brain transfer coefficient in OF1 mouse by in situ brain perfusion method; assay type: ADME, organism-based; settings: in vivo
In short: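 In situ brain perfusion in anaesthetized mice (ip xylazine 8 mg/kg, ketamine 140 mg/kg) through a right common carotid catheter. Perfusate was bicarbonate-buffered saline with 9 mM D-glucose, gassed 95% O2/5% CO2, pH 7.4, 37 °C, carrying [³H]tracer at 0.3–0.4 μCi/mL, with [¹⁴C]sucrose as vascular marker. Brain distribution volume was computed from right-hemisphere radioactivity; five animals.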

[1] = Cytotoxicity against human MDM cells by neutral red staining; assay type: cell-based
In short: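 Fifty percent cytotoxic concentration in monocyte-derived macrophages, assessed by neutral red staining.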

[2] = Cytotoxicity against human MDM cells by neutral red staining at 10 uM; assay type: cell-based
[3] = Cytotoxicity against human MDM cells by neutral red staining at 1 uM; assay type: cell-based
Plasma = experiment: Inhibition of PAF-induced platelet aggregation in rabbit platelet-rich plasma; assay type: functional; settings: Oryctolagus cuniculus
In short: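 Rabbit platelet-rich plasma was prepared from New Zealand rabbit auricular-artery blood collected in 3.8% citrate (pH 7.4) and spun 15 min at 1200 rpm. Antagonists in EtOH (10⁻² to 10⁻⁷ M) were added to stirred PRP for 2 min, then challenged with 2.5 nM PAF. Aggregation was followed by light transmission against a PAF-alone control. IC50 was taken from dose–response curves (five or six determinations).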

[4] = tested on: Human immunodeficiency virus 1; experiment: Inhibition of HIV1 BAL replication in MDM cells assessed by measuring reverse transcriptase at 100 uM; assay type: functional; settings: Human immunodeficiency virus 1, BAL
In short: (§1)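 Monocyte-derived macrophages were infected with the macrophage-tropic HIV-1/Ba-L strain. HIV-1 replication was read as reverse transcriptase activity in culture supernatants. Values come from a single measurement.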

[5] = tested on: Human immunodeficiency virus 1; experiment: Antiviral activity against HIV1 BAL in human MDM cells; assay type: functional, organism-based; settings: Human immunodeficiency virus 1, BAL; in short: as §1
[6] = Partition coefficient, log P of the compound; assay type: physicochemical; settings: octanol/water
Rattus norvegicus [7] = experiment: Cmax in Sprague-Dawley rat at 100 mg/kg, iv normalized to 1 mg/kg; assay type: ADME, organism-based; design: dose 100 mg/kg, route intravenous; settings: in vivo
In short: (§2)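 Single dose given to male Sprague–Dawley rats, three animals. Each animal received 100 mg/kg iv and 500 mg/kg orally. Plasma Cmax, t1/2, AUC and oral bioavailability were determined, and all parameters were normalized to a 1 mg/kg dose so the two routes could be compared.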

[8] = Half life in Sprague-Dawley rat at 100 mg/kg, iv normalized to 1 mg/kg; assay type: ADME, organism-based; settings: in vivo; in short: as §2
Rattus norvegicus [9] = experiment: AUC in Sprague-Dawley rat at 100 mg/kg, iv normalized to 1 mg/kg; assay type: ADME, organism-based, Plasma; settings: in vivo; in short: as §2
Rattus norvegicus [10] = experiment: Cmax in Sprague-Dawley rat at 500 mg/kg, po normalized to 1 mg/kg; assay type: ADME, organism-based; design: dose 500 mg/kg, route oral; settings: in vivo; in short: as §2
[11] = Half life in Sprague-Dawley rat at 500 mg/kg, po normalized to 1 mg/kg; assay type: ADME, organism-based; settings: in vivo; in short: as §2
Rattus norvegicus [12] = experiment: AUC in Sprague-Dawley rat at 500 mg/kg, po normalized to 1 mg/kg; assay type: ADME, organism-based, Plasma; settings: in vivo; in short: as §2
[13] = Bioavailability in Sprague-Dawley rat at 500 mg/kg, po normalized to 1 mg/kg; assay type: ADME, organism-based; settings: in vivo; in short: as §2

Structure (SMILES)	CC50 [1] [µM]	IC50 (Plasma) [µM]	IC50 [5] [µM]	also measured
[3H]COc1c(OC)cc(C(=O)N2CCN(C(=O)c3cc(OC)c(OC)c(OC)c3)C(COC(=O)N(CC)CC)C2)cc1OC (stereo not drawn)	–	–	–	Kin (Mus musculus): 1.02 µL/s/g
CCN(CC)C(=S)OCC1CN(C(=O)c2cc(OC)c(OC)c(OC)c2)CCN1C(=O)c1cc(OC)c(OC)c(OC)c1 (stereo not drawn)	> 1	> 5	–	Activity [2]: Toxic; Activity [3]: Not Active
CCCN(CCC)C(=O)OCC1CN(C(=O)c2cc(OC)c(OC)c(OC)c2)CCN1C(=O)c1cc(OC)c(OC)c(OC)c1 (stereo not drawn)	> 100	0.37	–	inhibition at 100 µM [4]: 66%
CCCCNC(=O)OCC1CN(C(=O)c2cc(OC)c(OC)c(OC)c2)CCN1C(=O)c1cc(OC)c(OC)c(OC)c1 (stereo not drawn)	> 100	0.67	10	–
CCC(=O)OCC1CN(C(=O)c2cc(OC)c(OC)c(OC)c2)CCN1C(=O)c1cc(OC)c(OC)c(OC)c1 (stereo not drawn)	> 100	0.158	> 100	–
COc1cc(C(=O)N2CCN(C(=O)c3cc(OC)c(OC)c(OC)c3)C(CNC(=O)OC(C)C)C2)cc(OC)c1OC (stereo not drawn)	> 100	5	25	–
CCCN(CCC)C(=O)NCC1CN(C(=O)c2cc(OC)c(OC)c(OC)c2)CCN1C(=O)c1cc(OC)c(OC)c(OC)c1 (stereo not drawn)	> 100	> 10	> 10	–
CCCCCCNC(=O)NCC1CN(C(=O)c2cc(OC)c(OC)c(OC)c2)CCN1C(=O)c1cc(OC)c(OC)c(OC)c1 (stereo not drawn)	> 100	> 10	1	–
COc1cc(C(=O)N2CCN(C(=O)c3cc(OC)c(OC)c(OC)c3)C(CNC(=O)Nc3c(C)cccc3C)C2)cc(OC)c1OC (stereo not drawn)	> 100	> 10	32	–
CCN(CC)C(=O)NCC1CN(C(=O)c2cc(OC)c(OC)c(OC)c2)CCN1C(=O)c1cc(OC)c(OC)c(OC)c1 (stereo not drawn)	> 100	> 10	40	–
COc1cc(C(=O)N2CCN(C(=O)c3cc(OC)c(OC)c(OC)c3)C(COC(=S)N(C)C)C2)cc(OC)c1OC (stereo not drawn)	> 100	1.6	–	inhibition at 100 µM [4]: 76%
CCN(CC)C(=O)OCC1CN(C(=O)c2cc(OC)c(OC)c(OC)c2)CCN1C(=O)c1cc(OC)c(OC)c(OC)c1 (stereo not drawn) [PMS-601]	> 1000	8	11	logP [6]: 0.8; Cmax (Rattus norvegicus [7]): 861 ng/mL; half-life [8]: 128 min; AUC (Rattus norvegicus [9]): 1828 ng·h/mL; Cmax (Rattus norvegicus [10]): 33 ng/mL; half-life [11]: 137 min; AUC (Rattus norvegicus [12]): 177 ng·h/mL; bioavailability [13]: 10.9%
